# An excerpt weighted towards active compounds, which were near 1.8% of everything screened.
# MIN6 prolif = MIN6 beta-cell proliferation induction. MIN6 cells proliferation, ATPlite luminescence, 48 h; cells starved in 0.2% serum; 100% = growth in 10% serum. proliferation, % at 10 µM. 330,000 tested, 0.29% active. AID 2380;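 active means compounds whose signal lies at least 3.5 SD above the mean of all wells on their plate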;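 further: 0% = DMSO-treated cells in low-serum medium and 100% = 10% serum control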
# PPC-1+TRAIL kill = kills PPC-1 cancer cells in the presence of TRAIL. PPC-1 cells + TRAIL, ATPLite viability luminescence. cell killing (% activity), % at 4 µM or 5 µM. 220,000 tested, 0.41% active. AID 1443;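 active means cell killing above 50% in the first pass at 4 µM, then a duplicate retest at 5 µM averaging 50% or more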;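 further: plate controls were cells with TRAIL plus DMSO for no effect and medium-only wells lacking cells for full effect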
# FLuc act counter = firefly luciferase counter-screen for stimulation assays; P08659; ATPlite luciferase biochemical, luminescence, 10 min; 0 = ATP-free wells, 1 = DMSO control; activation factor at 10 µM; 200,000 tested, under 10 active; AID 1027;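 active means luciferase activation factor, scaled between plate controls, of at least 2 with compound at 10 µM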
#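 System: cell-free luciferase reagent; medium: PBS as buffer for the ATP substrate; doses: test compounds dosed from 2 mM stocks in 100% DMSO; incubation: 10 min, room temperature; measured by: luminescence from luciferase reaction; read-out: luciferase activation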
# FLuc inhib CS = inhibits firefly luciferase, flagging false hits in luciferase inhibition screens; P08659; inhibition, % at 10 µM; AID 1006; 200,000 tested, 1.5% active; ATPLite firefly luciferase biochemical luminescence, 10 min;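 active means inhibition above about 50% when tested at 10 µM, limit read from the data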
# iPSC survival up = enhancers of human iPSC single-cell survival; hiPSC single-cell survival, ATPlite luminescence; 100% = ROCK inhibitor wells, 0% = DMSO; survival enhancement, % at 20 µM; 360,000 tested, 0.044% active; in the data active means survival enhancement above about 18%;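 further: cells exposed to compounds for 16 hours before the ATP read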
# C8 TRAIL sens = sensitizes caspase-8 expressing cells to TRAIL; NB7+C8 cells + TRAIL, ATPlite viability luminescence; inhibition (viability loss, TRAIL sensitization), % at 10 µM; 360,000 tested, 1% active; AID 624354;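 active means compounds causing at least 50% loss of cell viability in the single-dose screen, relative to plate controls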
# An asterisk follows results filed as active; nt = no result given.
SMILES,MIN6 prolif,PPC-1+TRAIL kill,FLuc act counter,FLuc inhib CS,iPSC survival up,C8 TRAIL sens
NC(CCCCCP(=O)(c1ccccc1)c1ccccc1)C(=O)O (centres undefined),-1,-6,nt,nt,nt,nt
COc1cccc(OC)c1C(=O)OCCCOC(=O)c1c(OC)cccc1OC,0,nt,nt,nt,0,3
C#CCn1c(=NC(=O)c2ccc(S(=O)(=O)N3CCc4ccccc4C3)cc2)sc2cc(S(N)(=O)=O)ccc21,0,61*,1,-4,0,23
CC1(C)CC(=O)/C(=C\c2cccc([N+](=O)[O-])c2)C(C)(C)N1,-4,17,1,-1,36*,10
COc1ccccc1CCN1CCCC(CN(C)CC(C)(C)CO)C1 (centres undefined),0,nt,nt,nt,0,11
N#CCCCC#Cc1ccc2c(c1)COc1c3ccccc3nn1-2,-7,nt,nt,nt,-3,77*
Cc1ccc2nc(-c3cccc(N)c3)[nH]c2c1,-3,43,0.1,88*,-6,68*
Cc1ccc(C(=O)Nc2ccc(Cl)cc2C)c(Cl)c1,-5,44,0.2,76*,0,55*
CCOc1cccc2sc(NN)nc12,nt,2,1,0,-1,5
CCOC(=O)C1=CC[C@@H](c2ccccc2)N(S(=O)(=O)c2ccc(C)cc2)[C@H]1/C=C/c1ccccc1,nt,nt,nt,nt,1,13
C[n+]1c(/C=C/c2ccc(O)cc2)ccc2ccccc21,-3,nt,nt,nt,-1,4
Cn1cccc1C(=O)Nc1ccc(Cl)c(S(=O)(=O)N2CCCCC2)c1,-2,nt,nt,nt,0,9
CCOC(=O)c1ccc(Nc2ncnc3nc[nH]c23)cc1,-3,33,0.5,50*,-1,34
O=C(CCl)Nc1ccc(Oc2cnc3ccccc3n2)cc1,-6,-19,1,-5,-3,93*
COc1ccccc1NC(=O)COc1ccc(/C=N/n2cnnc2)cc1OC,-4,13,1.1,-9,0,14
Cc1ccsc1C(=O)N/N=C/c1ccc2c(c1)OCO2,-4,25,0.4,64*,-3,29
CC(C)CCNC(=O)CCc1nnc2n(CCCOC(C)C)c(=O)c3ccccc3n12,-1,nt,nt,nt,0,-13
O=C(/C=C/c1cccnc1)/C=C/c1cccnc1,nt,29,nt,nt,2,51*
CCOc1ccc(CCNC(=O)CSc2cc(=O)n(C)c3ccccc23)cc1OCC,0.0*,-2,1.1,-10,-3,-2
CCOc1ccc2nc(C(C)O)[nH]c2c1 (centres undefined),-2,-9,1,-3,-2,1
O=C(N/N=C/c1cc(Br)ccc1O)C(c1ccncc1)N1CCOCC1 (centres undefined),0,19,1.1,-6,1,53*
OC(c1cc(F)cc(Cl)c1)c1ncc(-c2cccc(C(F)(F)F)c2)[nH]1 (centres undefined),nt,nt,nt,nt,-1,0
Cc1ccc(C2=NN(C(=O)CCl)C(c3ccco3)C2)o1 (centres undefined),-4,nt,nt,nt,1,92*
CC(=O)c1cc(F)ccc1OCC(=O)Nc1ccc2c(c1)OCO2,-5,nt,nt,nt,-4,66*
O=C(NCCNC(=O)c1ccc(Cl)cc1Cl)c1ccco1,0,nt,nt,nt,0,0
SMILES,MIN6 prolif,PPC-1+TRAIL kill,FLuc act counter,FLuc inhib CS,iPSC survival up,C8 TRAIL sens
O=C(CSc1nnc(NC(=O)c2ccc(F)cc2)s1)NCc1ccco1,-7,nt,nt,nt,0,56*
N/C(=N\OC(=O)/C=C/c1ccccc1)c1ccccn1,-4,12,0.2,82*,1,10
COc1ccccc1-c1cc(C(=O)N2CCN(S(=O)(=O)c3ccc(C)cc3)CC2)[nH]n1,-2,nt,nt,nt,0,4
c1ccc(CNc2nc3ccccc3[nH]2)cc1,-3,45,0.4,64*,-3,40
NCCCC[C@@H](C(=O)NCCCCCCCCCCC(=O)N1CCNCC1)n1cc(CCCC(=O)O)nn1,0,nt,nt,nt,-4,2
N/C(=N\OC(=O)c1ccc(=O)n(Cc2ccccc2)c1)c1ccccn1,-6,5,1,-5,0,-8
O=C(Nc1ccc(NC(=O)c2ccccn2)cc1)C(=O)Nc1ccc2c(c1)OCCO2,2,-7,1,2,0,-3
COc1ccccc1OCC(=O)Nc1ccncc1,0,nt,nt,nt,0,22
O=C(CSc1ncnc2ccccc12)c1ccco1,-4,34,0.2,81*,-1,-1

# Compound activity (PubChem)
